Measured values taken from ChEMBL document CHEMBL1136745 (J Med Chem, 2003).
≈ marks a conversion by molar mass, not a printed value.

Experiments:
[1] = The octanol/water partition coefficient of [3H]azietomidate; type: physicochemical
How it was run: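 Octanol/water two-phase mixture shaken in amber vial, settled 12 h, radiolabel partition measured.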

[2] = Solubility in 0.05 M Tris-HCl buffer, pH 7.4; type: physicochemical; settings: read-out: S
How it was run: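 Excess compound shaken 3 h in 0.05 M Tris-HCl pH 7.4, centrifuged 10000g for 3 min, concentration read at 350 nm.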

[3] = molecular target: Nicotinic acetylcholine receptor alpha1/beta1/gamma/delta (Mus musculus, UniProt P02716+P04756+P04760+P09690); experiment: Inhibition of recombinant embryonic mouse muscle Nicotinic Acetylcholine Receptor (3 oocytes); type: cell-based, Oocyte
How it was run: (§1)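 Torpedo or embryonic mouse muscle nAChRs in Xenopus oocytes, two-electrode clamp at -70 mV, 20–22 °C, low-Ca ND-96 (0.3 mM CaCl2) without propylene glycol; drug coapplied 5 s with 10 μM acetylcholine after stable response; fit to single-site inhibition equation; reversibility after 5 min wash.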

[4] = molecular target: T1, GABA-A receptor; alpha-1/beta-2/gamma-2 (Homo sapiens) (UniProt P14867+P47870+P18507); experiment: Maximum activation of Gamma-aminobutyric acid A receptor in the absence of GABA compared to GABA response; type: functional
How it was run: (§2)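 Oocytes expressing GABA_A receptors, two-electrode clamp at -50 mV, 20–22 °C, ND-96 pH 7.6; drug applied without GABA, stocks in 35% propylene glycol (superfusate ≤170 mM). […] Washout up to 15 min.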

[5] = Anesthetic potency, Concentration for loss of righting reflexes (LORR) in Xenopus tadpoles; type: functional, frog
How it was run: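 Pre-limb bud Xenopus tadpoles (1.5–2 cm), groups of 5–10 in oxygenated 5 mM Tris-HCl pH 7.4, low light; drug from buffer or ethanol stock (final ethanol ≤5 mM). Tipped at 30–40 min; no righting within 5 s = LORR. Pooled groups of 10–20; quantal curves by Waud method; SD reported.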

[6] = molecular target: T2, GABA-A receptor; alpha-1/beta-2/gamma-2 (Homo sapiens, UniProt P14867+P18507+P47870); experiment: Enhancement of currents elicited by GABA at EC5 (6-12 uM); type: functional
T2 sequence (P14867 whole entry): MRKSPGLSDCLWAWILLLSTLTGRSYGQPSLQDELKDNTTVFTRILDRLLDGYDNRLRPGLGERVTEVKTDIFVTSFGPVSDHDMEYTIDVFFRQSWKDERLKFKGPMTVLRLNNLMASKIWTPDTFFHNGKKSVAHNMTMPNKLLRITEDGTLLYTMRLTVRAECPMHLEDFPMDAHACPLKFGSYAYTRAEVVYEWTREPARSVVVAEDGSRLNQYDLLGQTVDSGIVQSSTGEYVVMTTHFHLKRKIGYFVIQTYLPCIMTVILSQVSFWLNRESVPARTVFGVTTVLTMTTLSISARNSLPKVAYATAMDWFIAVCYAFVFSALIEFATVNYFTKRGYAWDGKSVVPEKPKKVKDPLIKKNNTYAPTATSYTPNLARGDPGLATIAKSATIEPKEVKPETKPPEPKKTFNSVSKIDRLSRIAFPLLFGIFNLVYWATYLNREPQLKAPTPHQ
T2 sequence (P47870 whole entry): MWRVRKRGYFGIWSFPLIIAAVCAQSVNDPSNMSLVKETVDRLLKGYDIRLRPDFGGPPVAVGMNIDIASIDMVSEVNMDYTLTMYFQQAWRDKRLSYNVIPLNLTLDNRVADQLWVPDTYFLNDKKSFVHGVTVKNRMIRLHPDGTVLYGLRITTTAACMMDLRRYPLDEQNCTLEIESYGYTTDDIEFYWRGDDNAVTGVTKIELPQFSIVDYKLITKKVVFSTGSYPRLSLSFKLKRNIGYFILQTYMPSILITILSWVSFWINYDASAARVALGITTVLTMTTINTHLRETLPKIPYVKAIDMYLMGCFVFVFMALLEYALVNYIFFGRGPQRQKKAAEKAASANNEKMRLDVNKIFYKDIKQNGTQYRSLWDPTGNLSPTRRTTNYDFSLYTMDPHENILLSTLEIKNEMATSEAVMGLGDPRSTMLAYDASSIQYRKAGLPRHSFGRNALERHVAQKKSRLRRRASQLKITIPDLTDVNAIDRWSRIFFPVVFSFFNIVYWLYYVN
T2 sequence (P18507 whole entry): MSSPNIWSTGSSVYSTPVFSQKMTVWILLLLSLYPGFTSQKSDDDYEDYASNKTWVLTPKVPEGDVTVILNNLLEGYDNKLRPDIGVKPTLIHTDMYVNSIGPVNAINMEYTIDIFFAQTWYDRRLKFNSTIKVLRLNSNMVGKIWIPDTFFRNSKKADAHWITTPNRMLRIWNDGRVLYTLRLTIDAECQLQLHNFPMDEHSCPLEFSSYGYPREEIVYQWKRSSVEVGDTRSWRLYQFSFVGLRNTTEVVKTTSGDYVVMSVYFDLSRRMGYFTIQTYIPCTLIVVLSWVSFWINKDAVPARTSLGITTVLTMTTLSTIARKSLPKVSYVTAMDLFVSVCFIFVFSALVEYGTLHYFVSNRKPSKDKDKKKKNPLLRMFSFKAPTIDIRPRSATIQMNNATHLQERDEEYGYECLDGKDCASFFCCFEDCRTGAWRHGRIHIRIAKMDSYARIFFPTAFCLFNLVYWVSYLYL

[7] = molecular target: T1, GABA-A receptor; alpha-1/beta-2/gamma-2 (Homo sapiens); experiment: Maximum response for enhancement of currents elicited by GABA at EC5 (6-12 uM); type: functional
[8] = molecular target: T1, GABA-A receptor; alpha-1/beta-2/gamma-2 (Homo sapiens); experiment: Hill coefficient for enhancement of currents elicited by GABA at EC5 (6-12 uM); type: functional
[9] = molecular target: T3, GABA-A receptor; anion channel (Rattus norvegicus) (UniProt O09028+P15431+P18506+P18508+P19969+P20236+P23574+P23576+P28471+P28473+P30191+P62813+P63079+P63138+Q91ZM7+Q9ES14); experiment: Inhibition of [35S]TBPS binding to rat brain membranes at 100 uM (Range = 80-90%); type: cell membranes; settings: Membrane
[10] = molecular target: T2, GABA-A receptor; alpha-1/beta-2/gamma-2; experiment: (§3) Direct activation of Gamma-aminobutyric acid A receptor in the absence of GABA; type: functional
Acetylcholine receptor [11] = molecular target: T4, Acetylcholine receptor (Torpedo californica, UniProt P02710+P02712+P02714+P02718); experiment: (§4) Inhibition of currents when compound wascoapplied with acetylcholine to recombinant Torpedo nAcChoR (from 6 oocytes); type: cell-based, Oocyte; how it was run: as §1
[12] = molecular target: T2, GABA-A receptor; alpha-1/beta-2/gamma-2; experiment: Ability to enhance currents from alpha-1-beta-2-gamma-2L-subunit of GABA receptor elicited by low concentrations of GABA; type: functional
[13] = molecular target: T2, GABA-A receptor; alpha-1/beta-2/gamma-2; experiment: Inhibition of currents elicited by GABA at EC5 (6-12 uM); type: functional
[14] = molecular target: T1, GABA-A receptor; alpha-1/beta-2/gamma-2 (Homo sapiens); experiment: Maximum levels of enhancement of currents from alpha-1-beta-2-gamma-2L-subunit of GABA receptor elicited by low concentrations of GABA; type: functional
[15] = molecular target: GABA-A receptor; anion channel; experiment: Inhibition of [35S]TBPS binding to rat brain membranes; type: cell membranes, Membrane
[16] = molecular target: T1, GABA-A receptor; alpha-1/beta-2/gamma-2 (Homo sapiens); experiment: Maximum activation of Gamma-aminobutyric acid A receptor in the absence of GABA compared to 1 mM GABA; type: functional; how it was run: as §2
[17] = molecular target: T1, GABA-A receptor; alpha-1/beta-2/gamma-2 (Homo sapiens); experiment: as §3; type: functional; how it was run: as §2
[18] = Anesthetic potency, Concentration for loss of righting reflexes (LORR) in Rana temporaria; type: functional, frog
Torpedo = experiment: Concentration that reduced photoincorporation of [3H]azietomidate into the alpha and beta subunits of the nAcChoR in membranes of Torpedo electric organ; type: functional
How it was run: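 Torpedo californica nAChR-rich membranes, 2 mg/mL in Torpedo saline pH 7.0 with 1 mM oxidized glutathione, with 0.9 μM [3H]azietomidate, ± 300 μM carbamylcholine, ± R-etomidate; irradiated at 4 °C, 6 min at 254 nm or 25 min at 365 nm; 8% SDS-PAGE, fluorography, excised bands counted by scintillation.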

Acetylcholine receptor [19] = molecular target: T4, Acetylcholine receptor; experiment: as §4; type: functional, cell-based, Oocyte; how it was run: as §1
[20] = molecular target: T3, GABA-A receptor; anion channel (Rattus norvegicus); experiment: Inhibition of [35S]TBPS binding to rat brain membranes at 100 uM; type: cell membranes; settings: Membrane
[21] = molecular target: T1, GABA-A receptor; alpha-1/beta-2/gamma-2 (Homo sapiens); experiment: Maximum activation of Gamma-aminobutyric acid A receptor compared to maximal control GABA current at >320 uM; type: functional

T4 sequence (P02710 whole entry): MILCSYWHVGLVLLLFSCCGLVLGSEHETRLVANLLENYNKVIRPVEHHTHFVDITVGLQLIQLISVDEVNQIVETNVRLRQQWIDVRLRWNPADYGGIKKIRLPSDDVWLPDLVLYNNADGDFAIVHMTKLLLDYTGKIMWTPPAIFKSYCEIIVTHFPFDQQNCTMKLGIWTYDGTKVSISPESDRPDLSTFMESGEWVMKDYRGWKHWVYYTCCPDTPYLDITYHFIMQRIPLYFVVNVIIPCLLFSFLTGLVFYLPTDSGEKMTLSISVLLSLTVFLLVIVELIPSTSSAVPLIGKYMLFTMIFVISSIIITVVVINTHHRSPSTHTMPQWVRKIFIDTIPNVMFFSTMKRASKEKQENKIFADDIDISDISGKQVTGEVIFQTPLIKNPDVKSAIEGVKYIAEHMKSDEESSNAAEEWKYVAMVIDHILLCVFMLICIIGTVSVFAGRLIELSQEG
T4 sequence (P02712 whole entry): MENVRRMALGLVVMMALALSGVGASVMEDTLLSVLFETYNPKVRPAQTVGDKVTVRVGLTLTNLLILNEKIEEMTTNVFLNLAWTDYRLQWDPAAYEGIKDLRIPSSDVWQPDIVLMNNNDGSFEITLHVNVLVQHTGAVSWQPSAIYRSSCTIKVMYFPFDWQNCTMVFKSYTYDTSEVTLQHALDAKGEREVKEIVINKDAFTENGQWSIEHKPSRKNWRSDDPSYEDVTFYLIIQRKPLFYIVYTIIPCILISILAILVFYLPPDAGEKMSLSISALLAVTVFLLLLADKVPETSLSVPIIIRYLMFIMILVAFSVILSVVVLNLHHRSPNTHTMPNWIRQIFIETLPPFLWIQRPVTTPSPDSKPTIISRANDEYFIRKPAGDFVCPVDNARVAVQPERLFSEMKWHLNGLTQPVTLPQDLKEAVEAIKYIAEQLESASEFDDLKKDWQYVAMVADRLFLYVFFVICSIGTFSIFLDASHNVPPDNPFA
T4 sequence (P02718 whole entry): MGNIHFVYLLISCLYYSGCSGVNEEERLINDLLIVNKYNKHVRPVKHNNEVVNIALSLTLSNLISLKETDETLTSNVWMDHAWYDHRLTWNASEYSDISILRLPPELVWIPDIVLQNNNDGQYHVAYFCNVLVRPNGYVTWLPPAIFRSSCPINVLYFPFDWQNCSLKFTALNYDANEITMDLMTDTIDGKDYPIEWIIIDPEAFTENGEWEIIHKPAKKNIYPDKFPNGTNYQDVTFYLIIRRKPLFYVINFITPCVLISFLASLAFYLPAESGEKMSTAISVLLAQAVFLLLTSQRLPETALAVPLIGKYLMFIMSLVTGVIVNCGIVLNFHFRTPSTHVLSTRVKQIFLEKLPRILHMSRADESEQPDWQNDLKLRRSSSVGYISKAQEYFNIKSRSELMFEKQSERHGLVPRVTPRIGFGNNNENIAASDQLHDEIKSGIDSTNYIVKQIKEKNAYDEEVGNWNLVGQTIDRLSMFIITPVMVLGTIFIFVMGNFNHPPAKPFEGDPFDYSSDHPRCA
T4 sequence (P02714 whole entry): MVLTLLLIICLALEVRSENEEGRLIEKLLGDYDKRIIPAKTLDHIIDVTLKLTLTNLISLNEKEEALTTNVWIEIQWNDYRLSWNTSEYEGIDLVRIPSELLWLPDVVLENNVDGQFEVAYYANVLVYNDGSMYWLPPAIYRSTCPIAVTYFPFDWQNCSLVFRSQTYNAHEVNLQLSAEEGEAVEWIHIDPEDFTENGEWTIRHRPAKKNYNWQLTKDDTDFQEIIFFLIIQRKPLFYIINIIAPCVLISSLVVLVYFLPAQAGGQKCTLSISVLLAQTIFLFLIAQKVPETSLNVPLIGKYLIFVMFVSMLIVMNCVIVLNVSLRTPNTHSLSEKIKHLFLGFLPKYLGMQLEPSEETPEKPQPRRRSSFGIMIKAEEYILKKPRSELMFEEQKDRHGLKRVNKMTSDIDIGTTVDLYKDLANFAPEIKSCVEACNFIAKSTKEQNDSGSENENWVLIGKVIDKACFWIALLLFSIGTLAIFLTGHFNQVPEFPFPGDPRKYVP
Chain of Nicotinic acetylcholine receptor alpha1/beta1/gamma/delta (P04756 whole entry): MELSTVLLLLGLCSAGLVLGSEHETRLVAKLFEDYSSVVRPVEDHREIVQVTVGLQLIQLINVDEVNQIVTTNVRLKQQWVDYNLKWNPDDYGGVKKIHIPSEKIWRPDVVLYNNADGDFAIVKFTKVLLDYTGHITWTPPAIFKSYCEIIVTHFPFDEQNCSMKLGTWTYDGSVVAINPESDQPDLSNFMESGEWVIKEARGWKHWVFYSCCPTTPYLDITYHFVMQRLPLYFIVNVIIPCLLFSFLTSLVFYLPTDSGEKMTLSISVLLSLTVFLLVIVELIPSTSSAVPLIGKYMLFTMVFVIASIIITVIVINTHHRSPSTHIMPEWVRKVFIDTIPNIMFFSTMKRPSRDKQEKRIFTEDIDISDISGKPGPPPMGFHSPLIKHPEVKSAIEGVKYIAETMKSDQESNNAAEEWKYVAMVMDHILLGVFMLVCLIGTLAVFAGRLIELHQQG
Chain of Nicotinic acetylcholine receptor alpha1/beta1/gamma/delta (P09690 whole entry): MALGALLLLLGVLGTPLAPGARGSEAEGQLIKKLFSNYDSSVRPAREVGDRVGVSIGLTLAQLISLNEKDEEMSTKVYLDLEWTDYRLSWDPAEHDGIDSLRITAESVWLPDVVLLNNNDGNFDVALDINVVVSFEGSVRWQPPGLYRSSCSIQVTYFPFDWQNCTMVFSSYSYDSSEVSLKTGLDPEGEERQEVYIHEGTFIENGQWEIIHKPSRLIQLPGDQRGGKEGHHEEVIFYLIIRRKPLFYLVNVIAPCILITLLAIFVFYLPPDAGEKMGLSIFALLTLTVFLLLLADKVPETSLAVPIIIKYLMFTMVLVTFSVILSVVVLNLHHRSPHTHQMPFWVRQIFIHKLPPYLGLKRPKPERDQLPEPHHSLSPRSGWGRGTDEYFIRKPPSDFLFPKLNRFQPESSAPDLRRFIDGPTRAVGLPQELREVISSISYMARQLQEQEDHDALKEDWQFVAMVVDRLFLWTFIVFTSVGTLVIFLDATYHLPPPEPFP
Chain of Nicotinic acetylcholine receptor alpha1/beta1/gamma/delta (P02716 whole entry): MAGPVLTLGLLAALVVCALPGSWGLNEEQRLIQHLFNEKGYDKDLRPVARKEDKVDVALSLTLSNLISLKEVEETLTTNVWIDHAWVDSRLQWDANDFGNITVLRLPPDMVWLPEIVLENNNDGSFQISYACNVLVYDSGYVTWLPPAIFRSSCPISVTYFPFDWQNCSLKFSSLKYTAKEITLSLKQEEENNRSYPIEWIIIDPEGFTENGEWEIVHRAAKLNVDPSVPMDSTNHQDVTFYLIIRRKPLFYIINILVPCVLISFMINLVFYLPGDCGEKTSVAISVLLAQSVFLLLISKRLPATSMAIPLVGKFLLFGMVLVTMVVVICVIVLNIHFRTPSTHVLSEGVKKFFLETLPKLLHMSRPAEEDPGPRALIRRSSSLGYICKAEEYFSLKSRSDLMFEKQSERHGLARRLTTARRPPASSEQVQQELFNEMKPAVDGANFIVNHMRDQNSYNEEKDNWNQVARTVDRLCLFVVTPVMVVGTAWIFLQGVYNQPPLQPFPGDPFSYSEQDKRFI
Chain of Nicotinic acetylcholine receptor alpha1/beta1/gamma/delta (P04760 whole entry): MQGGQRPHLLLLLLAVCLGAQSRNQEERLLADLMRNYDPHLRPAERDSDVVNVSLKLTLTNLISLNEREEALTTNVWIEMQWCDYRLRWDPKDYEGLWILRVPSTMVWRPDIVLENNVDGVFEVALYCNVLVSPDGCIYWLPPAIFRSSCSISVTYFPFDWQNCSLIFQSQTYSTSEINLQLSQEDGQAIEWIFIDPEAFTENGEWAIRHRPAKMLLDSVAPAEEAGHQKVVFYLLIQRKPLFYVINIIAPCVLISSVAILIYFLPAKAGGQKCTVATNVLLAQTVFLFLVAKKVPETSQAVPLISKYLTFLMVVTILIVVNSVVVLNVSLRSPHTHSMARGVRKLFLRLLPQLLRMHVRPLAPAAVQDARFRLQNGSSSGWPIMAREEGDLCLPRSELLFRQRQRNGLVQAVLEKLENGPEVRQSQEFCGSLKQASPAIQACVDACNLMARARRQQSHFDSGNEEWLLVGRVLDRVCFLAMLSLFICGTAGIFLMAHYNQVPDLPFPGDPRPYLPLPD

Row | SMILES | IC50 [3] [µM] | Emax [4] [%] | EC50 [5] [µM] | EC50 [6] [µM] | Max response [7] [%] | nH [8] | IC50 [13] [µM] | Emax [14] [%] | EC50 [18] [µM] | further results
1 | CC(c1ccccc1)n1cncc1C(=O)OCCC1(C)N=N1 (stereo unspecified) [AZIETOMIDATE] | 25 | – | – | – | – | – | – | – | – | Partition coefficient [1]: 3600; solubility [2]: 540 µM (≈ 161 µg/mL)
2 | C[C@H](c1ccccc1)n1cncc1C(=O)OCCC1(C)N=N1 | – | 14 | 2.2 | 2 | 94 | 1.5 | 104 | 127 | – | inhibition [9]: < 90%; EC50 [10]: 37 µM; IC50 (Acetylcholine receptor [11]): 23 µM; EC50 [12]: 1.2 µM; IC50 [15]: 4.9 µM
3 | CCOC(=O)c1cncn1[C@@H](C)c1ccccc1 [S-ETOMIDATE] | – | – | – | – | 110 | 1.9 | – | – | 57 | Emax [16]: 2.9%; Concentration [17]: 100 µM
4 | CCOC(=O)c1cncn1[C@H](C)c1ccccc1 [ETOMIDATE] | 50 | 18 | 2.3 | – | 110 | 1.2 | – | 127 | 3.4 | Concentration (Torpedo): 300 µM; IC50 (Acetylcholine receptor [19]): 41 µM
5 | C[C@@H](c1ccccc1)n1cncc1C(=O)OCCC1(C)N=N1 | – | – | 14 | 20 | 94 | 1.6 | 66.3 | – | – | inhibition [20]: 60%; Emax [21]: 0.5%
